Source: ChEMBL document CHEMBL1157593, “Structure-based design, synthesis, and biological studies of new anticancer norindenoisoquinoline topoisomerase I inhibitors” (2010)
Calls of active or inactive are those of the source. The rule behind the calls is not given here.

Experiments:
HOP-62 = assay: Antiproliferative activity against human HOP62 cells; type: functional
SF-539 = assay: Antiproliferative activity against human SF539 cells; type: functional
MDA-MB-435 = assay: Antiproliferative activity against human MDA-MB-435 cells; type: functional
HCT-116 = assay: Antiproliferative activity against human HCT116 cells; type: functional
UACC-62 = assay: Antiproliferative activity against human UACC62 cells; type: functional
DU-145 = assay: Antiproliferative activity against human DU145 cells; type: functional
SN12C = assay: Antiproliferative activity against human SN12C cells; type: functional
ACHN = assay: Antiproliferative activity against human ACHN cells; type: functional
IGROV-1 = assay: Antiproliferative activity against human IGROV1 cells; type: functional
U-251 = assay: Antiproliferative activity against human U251 cells; type: functional
HCC 2998 = assay: Antiproliferative activity against human HCC2998 cells; type: functional
MCF7 = assay: Antiproliferative activity against human MCF7 cells; type: functional
COLO 205 = assay: Antiproliferative activity against human COLO205 cells; type: functional
RPMI-8226 = assay: Antiproliferative activity against human RPMI8226 cells; type: functional
OVCAR-3 = assay: Antiproliferative activity against human OVCAR-3 cells; type: functional
NCI-H460 = assay: Antiproliferative activity against human NCI-H460 cells; type: functional
CAKI-1 = assay: Antiproliferative activity against human Caki1 cells; type: functional
[1] = molecular target: T1, DNA topoisomerase 1 (Homo sapiens) (UniProt P11387); assay: Inhibition of human recombinant topoisomerase-1-mediated 117bp DNA oligonucleotide cleavage at 10 uM by PAGE
T1 sequence (whole entry): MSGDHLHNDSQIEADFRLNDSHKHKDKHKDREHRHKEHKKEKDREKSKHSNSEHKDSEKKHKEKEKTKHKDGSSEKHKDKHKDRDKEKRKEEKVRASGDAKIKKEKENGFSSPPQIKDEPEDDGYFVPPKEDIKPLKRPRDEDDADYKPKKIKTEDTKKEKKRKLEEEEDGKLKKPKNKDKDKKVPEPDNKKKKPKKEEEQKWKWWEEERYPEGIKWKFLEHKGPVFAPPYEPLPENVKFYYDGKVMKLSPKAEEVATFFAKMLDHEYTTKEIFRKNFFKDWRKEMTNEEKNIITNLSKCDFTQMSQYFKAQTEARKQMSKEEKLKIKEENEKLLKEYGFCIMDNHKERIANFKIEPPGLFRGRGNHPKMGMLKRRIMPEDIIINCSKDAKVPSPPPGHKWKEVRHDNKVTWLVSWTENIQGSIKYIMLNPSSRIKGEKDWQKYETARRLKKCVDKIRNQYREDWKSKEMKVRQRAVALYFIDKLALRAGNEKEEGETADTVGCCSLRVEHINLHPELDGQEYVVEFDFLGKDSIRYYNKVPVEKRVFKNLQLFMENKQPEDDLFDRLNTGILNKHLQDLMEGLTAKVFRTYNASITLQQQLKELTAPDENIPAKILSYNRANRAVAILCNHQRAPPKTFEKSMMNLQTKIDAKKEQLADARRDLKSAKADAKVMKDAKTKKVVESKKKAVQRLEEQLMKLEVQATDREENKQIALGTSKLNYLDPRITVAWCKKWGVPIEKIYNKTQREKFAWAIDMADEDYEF
In short: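 About 2 nM of it is incubated with recombinant Top1 in 10 mM Tris-HCl pH 7.5, 50 mM KCl, 5 mM MgCl2, 0.1 mM EDTA and 15 μg/mL BSA, with compound, for 20 min at 25 °C. Reactions are stopped with 0.5% SDS, run on 20% denaturing PAGE, and cleavage is scored semiquantitatively (0 to ++++) against 1 μM CPT.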

SR = assay: Antiproliferative activity against human SR cells; type: functional
CCRF-CEM = assay: Antiproliferative activity against human CCRF-CEM cells; type: functional
SF-295 = assay: Antiproliferative activity against human SF295 cells; type: functional
MOLT-4 = assay: Antiproliferative activity against human MOLT4 cells; type: functional

Structure (SMILES)	GI50 (HOP-62) [nM]	GI50 (SF-539) [nM]	GI50 (MDA-MB-435) [nM]	GI50 (HCT-116) [nM]	GI50 (UACC-62) [nM]	GI50 (DU-145) [nM]	GI50 (SN12C) [nM]	GI50 (OVCAR-3) [nM]	inhibition [1]	other results
CC[C@@]1(O)C(=O)OCc2c1cc1n(c2=O)Cc2cc3ccccc3nc2-1 [CAMPTOTHECIN]	10	10	40	30	10	10	20	–	–	–
COc1cc2cnc3c(c2cc1OC)Cc1c-3cc2c(c1Cn1ccnc1)OCO2	350	280	–	160	210	260	600	210	Active	GI50 (ACHN): 280 nM; GI50 (IGROV-1): 120 nM; GI50 (U-251): 160 nM; GI50 (HCC 2998): 1100 nM; GI50 (MCF7): 90 nM; GI50 (COLO 205): 510 nM; GI50 (RPMI-8226): 41 nM; GI50 (NCI-H460): 130 nM; GI50 (CAKI-1): 290 nM; GI50 (SR): 12 nM; GI50 (CCRF-CEM): 37 nM; GI50 (SF-295): 150 nM; GI50 (MOLT-4): 60 nM
COc1cc2cnc3c(c2cc1OC)Cc1c-3cc2c(c1CN(C)C)OCO2	6700	14000	16000	1500	12000	1600	13000	1400	Active	–
COc1cc2cnc3c(c2cc1OC)Cc1cc2c(cc1-3)OCO2	72	< 10	< 10	> 100000	< 10	28	> 100000	–	Active	–
COc1cc2cnc3c(c2cc1OC)Cc1c-3cc2c(c1CN(C)CCN(C)C)OCO2	1500	11000	–	1900	730	3400	> 100000	7400	Active	–
COc1cc2cnc3c(c2cc1OC)Cc1c-3cc2c(c1CN1CCCC1)OCO2	1200	1900	2500	640	6700	730	4400	730	Active	–
COc1cc2cnc3c(c2cc1OC)Cc1c-3cc2c(c1CN1CCOCC1)OCO2	2100	1800	–	1400	100000	1900	2300	1700	–	–
COc1cc2c3c(n(C)c(=O)c2cc1OC)-c1cc2c(cc1C3=O)OCO2	1300	41000	96000	35000	4200	37000	68000	–	Active	–
COc1cc2cnc3c(c2cc1OC)Cc1c-3cc2c(c1CN1CCN(C)CC1)OCO2	–	–	–	–	–	–	–	–	Active	–
COc1cc2cnc3c(c2cc1OC)Cc1c-3cc2c(c1C)OCO2	7300	4600	> 100000	890	700	> 100000	> 100000	5800	Active	–
